The source made the active and inactive calls. The rule behind the calls is not given here.
Experiments:
[1] = tested on: Hepatitis B virus subtype adw2; experiment: Antiviral activity against Hepatitis B virus subtype adw2 infected in human HuH7 cells assessed as inhibition of HBsAg secretion after 3 days by EIA; assay type: functional, cell-based
How it was run: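 HBV-expressing Huh7 cells were given 2.5, 5 or 10 μg/mL for 3 days. HBsAg and HBeAg in the conditioned medium were measured by enzyme immunoassay. Mean ± SD, n = 3, compared with untreated cells.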

[2] = tested on: Hepatitis B virus subtype adw2; experiment: Antiviral activity against Hepatitis B virus subtype adw2 infected in human HuH7 cells assessed as reduction in major S/preS RNA level at 2.5 to 10 ug/ml after 2 days by northern blot method; assay type: functional, cell-based
How it was run: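 After pHBV1.2 transfection of Huh7 cells for 2 days, cells were treated at 2.5, 5 or 10 μg/mL for 2 more days. Total RNA was Northern-blotted with an HBV whole-genome DNA probe. GAPDH served as loading control and β-gal marked transfection efficiency. Bands from three experiments were quantified by densitometry and normalized to GAPDH.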

[3] = Antiviral activity against Hepatitis B virus subtype adw2 infected in human HuH7 cells assessed as reduction in HBcAg level at 2.5 ug/ml after 2 days by immunoblot method relative to control; assay type: functional
How it was run: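 Huh7 cells were transfected with pHBV1.2 (1.2-fold HBV adw2 genome) for 2 days, then exposed to 2.5, 5 or 10 μg/mL for another 2 days. Whole-cell protein was extracted with protease inhibitors. SHBs, HBcAg and HBx were detected by immunoblot, with α-tubulin for comparison.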

Hepatitis B virus = experiment: Decrease in HBV S promoter activity infected in human HuH7 cells cotransfected with pHBV1.2 at 10 ug/ml after 24 hrs by luciferase reporter gene assay; assay type: cell-based
How it was run: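 Huh7 cells were seeded for 24 h, then cotransfected with pHBV1.2, pRLSV40 and a pGL4.17-based Core (nt 1636-1851), S (nt 3114-220), PreS (nt 2438-2855) or X (nt 1071-1357) promoter-luciferase construct for 24 h. Cells were then treated at 10 μg/mL for 24 h and lysates were assayed for luciferase. Mean ± SD, n = 3.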

[4] = Decrease in AP-1 (unknown origin) promoter activity expressed in human HuH7 cells cotransfected with pHBV1.2 at 10 ug/ml after 24 hrs by luciferase reporter gene assay; assay type: cell-based
How it was run: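 Huh7 cells were seeded for 24 h, then cotransfected with pHBV1.2, pRLSV40 and pAP1-Luc or pNF-κB-Luc responsive-element reporter for 24 h. Cells were treated at 10 μg/mL for 24 h and lysates were assayed for luciferase. Mean ± SD, n = 3, compared with untreated cells.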

Huh-7 [5] = experiment: Effect on IKKalpha protein expression in human HuH7 cells transfected with pHBV1.2 at 2.5 ug/ml after 2 days by immunoblot method relative to control; assay type: functional
How it was run: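 HBV adw2 genome plasmid pHBV1.2 transfected into Huh7 for 2 days, then 2.5, 5 or 10 μg/mL for another 2 days. Whole-cell protein extracted with protease inhibitors, then SDS-PAGE immunoblot for NF-κB and MAPK pathway proteins. Blots are representative of three sets of experiments.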

Huh-7 [6] = experiment: Decrease in IKKalpha protein expression in human HuH7 cells transfected with pHBV1.2 at 10 ug/ml after 2 days by immunoblot method relative to control; assay type: functional
How it was run: (§1)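 Huh7 cells were transfected with pHBV1.2 for 2 days, then treated at 2.5, 5 or 10 μg/mL for another 2 days. Whole-cell protein was extracted with protease inhibitors. NF-κB p65/p50, phospho-p65, IKKα/β and IκBα/phospho-IκBα were detected by immunoblot. Blots are representative of three experiments.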

[7] = target: Transcription factor p65 (Homo sapiens) (UniProt Q04206); experiment: Decrease in NF-kB p65 phosphorylation in human HuH7 cells transfected with pHBV1.2 at 2.5 ug/ml after 2 days by immunoblot method relative to control; assay type: cell-based; how it was run: as §1
[8] = target: T1, NF-kappa-B inhibitor alpha (Homo sapiens) (UniProt P25963); experiment: Decrease in IKBalpha phosphorylation in human HuH7 cells transfected with pHBV1.2 at 5 ug/ml after 2 days by immunoblot method relative to control; assay type: cell-based; how it was run: as §1
T1 sequence (whole entry): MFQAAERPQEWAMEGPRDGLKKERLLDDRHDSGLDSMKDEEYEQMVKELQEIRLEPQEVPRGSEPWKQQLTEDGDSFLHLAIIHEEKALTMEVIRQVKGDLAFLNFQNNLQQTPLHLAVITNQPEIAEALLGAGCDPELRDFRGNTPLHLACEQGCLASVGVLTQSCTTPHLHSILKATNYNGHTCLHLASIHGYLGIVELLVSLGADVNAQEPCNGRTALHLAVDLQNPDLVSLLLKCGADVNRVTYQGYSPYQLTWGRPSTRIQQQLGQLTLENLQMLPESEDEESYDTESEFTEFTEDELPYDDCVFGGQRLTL

[9] = target: T1, NF-kappa-B inhibitor alpha (Homo sapiens); experiment: Decrease in IKBalpha phosphorylation in human HuH7 cells transfected with pHBV1.2 at 10 ug/ml after 2 days by immunoblot method relative to control; assay type: cell-based; how it was run: as §1
[10] = Antiviral activity against Hepatitis B virus in human HepG2.2.15 cells assessed as inhibition of HBsAg secretion by EIA
[11] = target: Mitogen-activated protein kinase; ERK1/ERK2 (Homo sapiens) (UniProt P27361+P28482); experiment: Decrease in ERK1/2 phosphorylation in human HuH7 cells transfected with pHBV1.2 at 2.5 to 10 ug/ml after 2 days by immunoblot method
Homo sapiens = organism: Homo sapiens; experiment: Decrease in SAPK/JNK phosphorylation in human HuH7 cells transfected with pHBV1.2 at 2.5 to 10 ug/ml after 2 days by immunoblot method
[12] = Antiviral activity against Hepatitis B virus subtype adw2 infected in human HepG2.2.15 cells assessed as inhibition of HBeAg secretion by EIA
Huh-7 [13] = experiment: Effect on p38 MAPK protein expression in human HuH7 cells transfected with pHBV1.2 at 2.5 ug/ml after 2 days by immunoblot method relative to control
Huh-7 [14] = experiment: Decrease in p38 MAPK protein expression in human HuH7 cells transfected with pHBV1.2 at 5 ug/ml after 2 days by immunoblot method relative to control

Chain of Mitogen-activated protein kinase; ERK1/ERK2 (Homo sapiens) (P27361 whole entry, looked up): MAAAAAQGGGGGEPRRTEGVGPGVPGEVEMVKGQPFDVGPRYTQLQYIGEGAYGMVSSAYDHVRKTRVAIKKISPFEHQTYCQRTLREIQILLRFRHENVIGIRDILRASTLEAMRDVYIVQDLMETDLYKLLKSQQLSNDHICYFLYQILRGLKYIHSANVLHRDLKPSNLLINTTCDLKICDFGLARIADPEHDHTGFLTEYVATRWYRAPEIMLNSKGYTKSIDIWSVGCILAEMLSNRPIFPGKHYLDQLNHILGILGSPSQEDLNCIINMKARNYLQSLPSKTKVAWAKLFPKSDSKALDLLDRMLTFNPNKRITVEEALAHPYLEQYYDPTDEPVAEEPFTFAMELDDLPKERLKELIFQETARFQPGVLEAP
Chain of Mitogen-activated protein kinase; ERK1/ERK2 (Homo sapiens) (P28482 whole entry, looked up): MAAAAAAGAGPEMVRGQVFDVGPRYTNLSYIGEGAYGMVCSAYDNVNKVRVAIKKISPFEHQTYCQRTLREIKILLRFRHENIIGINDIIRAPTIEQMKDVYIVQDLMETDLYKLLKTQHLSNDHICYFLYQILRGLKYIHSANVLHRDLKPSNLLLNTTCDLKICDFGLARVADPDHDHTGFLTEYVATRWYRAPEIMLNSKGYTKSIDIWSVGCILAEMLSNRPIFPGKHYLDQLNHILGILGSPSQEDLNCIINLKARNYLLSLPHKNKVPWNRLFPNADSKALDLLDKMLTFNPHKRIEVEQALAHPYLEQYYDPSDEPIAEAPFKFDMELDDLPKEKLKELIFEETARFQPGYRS
Chain of Transcription factor p65 (Homo sapiens) (Q04206 whole entry): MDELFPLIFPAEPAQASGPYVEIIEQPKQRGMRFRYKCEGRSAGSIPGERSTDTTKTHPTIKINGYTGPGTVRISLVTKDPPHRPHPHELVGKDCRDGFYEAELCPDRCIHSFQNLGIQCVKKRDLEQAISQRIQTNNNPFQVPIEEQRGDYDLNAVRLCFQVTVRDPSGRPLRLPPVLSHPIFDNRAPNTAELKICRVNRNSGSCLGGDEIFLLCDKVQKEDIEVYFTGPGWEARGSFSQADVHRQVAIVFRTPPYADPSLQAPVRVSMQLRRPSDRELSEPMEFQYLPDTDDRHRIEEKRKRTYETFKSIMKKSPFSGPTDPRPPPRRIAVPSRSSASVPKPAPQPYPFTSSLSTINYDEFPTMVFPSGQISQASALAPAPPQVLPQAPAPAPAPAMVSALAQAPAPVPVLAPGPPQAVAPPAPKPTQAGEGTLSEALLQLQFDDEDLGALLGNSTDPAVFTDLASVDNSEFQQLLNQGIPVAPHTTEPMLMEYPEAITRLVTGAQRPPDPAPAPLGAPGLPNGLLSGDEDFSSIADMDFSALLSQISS

fold change (FC) [7]: 0.95
fold change (FC) [8]: 0.94
fold change (FC) [9]: 0.25
IC50 [10]: 23.5 µM
Activity [11]: Active
IC50 [12]: 20.4 µM
SMILES: C=C1C[C@@]23CC[C@H]4[C@@](C)(CCC[C@@]4(C)NC(=O)NCCCC)[C@@H]2CC[C@]1(O)C3
inhibition [1]: Dose-dependent effect
Activity [2]: Active
fold change (FC) [3]: 0.78
Activity (Hepatitis B virus): Active
Activity [4]: Active
fold change (FC) (Huh-7 [5]): 1.1
fold change (FC) (Huh-7 [6]): 0.46
Activity (Homo sapiens): Active
fold change (FC) (Huh-7 [13]): 1.01
fold change (FC) (Huh-7 [14]): 0.98

Source: ChEMBL document CHEMBL3997773, “Synthesis of C-4-Substituted Steviol Derivatives and Their Inhibitory Effects against Hepatitis B Virus” (J Nat Prod, 2016)
